Test results reported in ChEMBL document CHEMBL3286210, “Discovery of 3-aryl-3-ethoxypropanoic acids as orally active GPR40 agonists” (Bioorg Med Chem Lett, 2014).
pEC50: −log10 of the molar value. The source made the active and inactive calls. The rule behind the calls is not given here.

Legend:
[1] = target: Free fatty acid receptor 1 (Homo sapiens, UniProt O14842); assay: Agonist activity at human GPR40 expressed in CHO cells by calcium flux assay; type: functional, cell-based
Method in brief: (§1)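 Intracellular calcium flux read in CHO cells transfected with GPR40; values are means of two or three independent experiments.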

[2] = target: Free fatty acid receptor 1 (Rattus norvegicus, UniProt Q8K3T4); assay: Agonist activity at rat GPR40 expressed in CHO cells by calcium flux assay; type: functional, cell-based; method in brief: as §1
[3] = Lipophilicity, log D of the compound at pH 7.4; type: physicochemical; details: buffer
Homo sapiens = organism: Homo sapiens; assay: Inhibition of mitochondrial respiratory chain complex 1 (unknown origin) at 100 uM
Method in brief: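 Compound tested at 100 μM. Read-out is percent inhibition of mitochondrial respiratory chain complex 1.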

Rattus norvegicus [4] = assay: Antidiabetic activity in diabetic Zucker fatty rat model assessed as reduction of blood glucose level at 10 mg/kg, po administered 30 mins prior to glucose challenge by oral glucose tolerance test; type: functional, organism-based; design: dose 10 mg/kg
Method in brief: (§2)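 Nine-week-old Zucker fatty rats fasted overnight; vehicle or compound given orally (1–10 mg/kg) 30 min before oral glucose load of 2 g/kg; blood sampled for plasma glucose and insulin; mean ± S.E., n = 6.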

[5] = Cmax in F344 rat at 10 mg/kg, po; type: ADME, organism-based; design: dose 10 mg/kg, route oral; details: in vivo
Method in brief: (§3)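 F344 rats; single dose given iv at 10 mg/kg or orally at 10 mg/kg (some compounds iv 2 mg/kg and po 3 mg/kg); plasma drug levels used to derive pharmacokinetic parameters.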

[6] = Oral bioavailability in F344 rat at 10 mg/kg; type: ADME, organism-based; details: in vivo; method in brief: as §3
[7] = AUC in F344 rat at 10 mg/kg, po; type: ADME, organism-based; design: dose 10 mg/kg, route oral; details: plasma; method in brief: as §3
[8] = Clearance in F344 rat at 10 mg/kg, iv; type: ADME, organism-based; design: dose 10 mg/kg, route intravenous; details: in vivo; method in brief: as §3
[9] = Half life in F344 rat at 10 mg/kg, iv; type: ADME, organism-based; design: dose 10 mg/kg, route intravenous; details: in vivo; method in brief: as §3
[10] = Volume of distribution at steady state in F344 rat at 10 mg/kg, iv; type: ADME, organism-based; design: dose 10 mg/kg, route intravenous; details: in vivo, read-out: Vdss; method in brief: as §3
Rattus norvegicus [11] = assay: Antidiabetic activity in diabetic Zucker fatty rat model assessed as increase in insulin level measured during OGTT at 1 to 10 mg/kg, po administered 30 mins prior to glucose challenge; type: functional, organism-based; method in brief: as §2
Rattus norvegicus [12] = assay: Antidiabetic activity in diabetic Zucker fatty rat model assessed as reduction of blood glucose level at 3 mg/kg, po administered 30 mins prior to glucose challenge by oral glucose tolerance test relative to sitagliptin; type: functional
MIN6 = assay: Insulinotropic effect in mouse MIN6 cells in presence of 25 mM glucose; type: functional, cell-based
Method in brief: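 MIN6 mouse insulinoma cells exposed to compound from 0.001 to 10 µM with 25 mM glucose; insulin secreted into medium measured; mean ± S.E. of 4 wells.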

Rattus norvegicus [13] = assay: Antidiabetic activity in po dosed diabetic Zucker fatty rat model assessed as reduction of blood glucose level administered 30 mins prior to glucose challenge by oral glucose tolerance test; type: functional, organism-based; method in brief: as §2
[14] = Clearance in F344 rat at 2 mg/kg, iv; type: ADME, organism-based; design: dose 2 mg/kg, route intravenous; details: in vivo
Method in brief: (§4)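 F344 rats, single iv dose of 2 mg/kg, plasma pharmacokinetic parameters determined.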

[15] = Cmax in diabetic Zucker fatty rat model measured during OGTT at 3 mg/kg, po administered 30 mins prior to glucose challenge; type: ADME, organism-based; design: dose 3 mg/kg, route oral; details: in vivo
Method in brief: (§5)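 Plasma exposure (Cmax, AUC) measured during OGTT in overnight-fasted Zucker fatty rats dosed orally 30 min before a 2 g/kg glucose challenge.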

[16] = Volume of distribution at steady state in F344 rat at 2 mg/kg, iv; type: ADME, organism-based; design: dose 2 mg/kg, route intravenous; details: in vivo, read-out: Vdss; method in brief: as §4
[17] = Cmax in F344 rat at 3 mg/kg, po; type: ADME, organism-based; design: dose 3 mg/kg, route oral; details: in vivo
Method in brief: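 F344 rats, single oral dose of 3 mg/kg, plasma pharmacokinetic parameters determined.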

[18] = Oral bioavailability in F344 rat at 3 mg/kg; type: ADME, organism-based; details: in vivo
Method in brief: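 F344 rats. Bioavailability from an iv dose of 2 mg/kg paired with an oral dose of 3 mg/kg.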

[19] = AUC in diabetic Zucker fatty rat model measured during OGTT at 10 mg/kg, po administered 30 mins prior to glucose challenge; type: ADME, organism-based; design: dose 10 mg/kg, route oral; details: in vivo
Method in brief: (§6)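 9-week-old Zucker fatty rats were fasted overnight and given vehicle or compound orally 30 min before an oral glucose tolerance test with a 2 g/kg glucose challenge. Blood was sampled during the OGTT, and plasma exposure was reported as Cmax (µg/ml) and AUC (µg h/ml).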

[20] = AUC in diabetic Zucker fatty rat model measured during OGTT at 3 mg/kg, po administered 30 mins prior to glucose challenge; type: ADME, organism-based; design: dose 3 mg/kg, route oral; details: in vivo; method in brief: as §6
[21] = Half life in F344 rat at 2 mg/kg, iv; type: ADME, organism-based; design: dose 2 mg/kg, route intravenous; details: in vivo; method in brief: as §4
[22] = AUC in diabetic Zucker fatty rat model measured during OGTT at 1 mg/kg, po administered 30 mins prior to glucose challenge; type: ADME, organism-based; design: dose 1 mg/kg, route oral; details: in vivo; method in brief: as §6
[23] = Cmax in diabetic Zucker fatty rat model measured during OGTT at 1 mg/kg, po administered 30 mins prior to glucose challenge; type: ADME, organism-based; design: dose 1 mg/kg, route oral; details: in vivo; method in brief: as §5
[24] = AUC in F344 rat at 3 mg/kg, po; type: ADME, organism-based; design: dose 3 mg/kg, route oral; details: plasma
[25] = Cmax in diabetic Zucker fatty rat model measured during OGTT at 10 mg/kg, po administered 30 mins prior to glucose challenge; type: ADME, organism-based; design: dose 10 mg/kg, route oral; details: in vivo; method in brief: as §5
[26] = Oral bioavailability in F344 rat; type: ADME, organism-based; details: in vivo; method in brief: as §3

Sequence of Free fatty acid receptor 1 (Rattus norvegicus, UniProt Q8K3T4) (Q8K3T4 whole entry): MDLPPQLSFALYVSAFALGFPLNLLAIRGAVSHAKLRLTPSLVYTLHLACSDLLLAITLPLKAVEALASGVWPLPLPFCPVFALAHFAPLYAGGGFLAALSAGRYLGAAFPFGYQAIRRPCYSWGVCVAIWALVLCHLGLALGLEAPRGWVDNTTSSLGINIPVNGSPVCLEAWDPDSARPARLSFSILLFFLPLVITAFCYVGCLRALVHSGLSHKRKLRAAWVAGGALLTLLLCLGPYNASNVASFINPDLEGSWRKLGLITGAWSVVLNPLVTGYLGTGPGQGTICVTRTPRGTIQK
Sequence of Free fatty acid receptor 1 (Homo sapiens, UniProt O14842) (O14842 whole entry): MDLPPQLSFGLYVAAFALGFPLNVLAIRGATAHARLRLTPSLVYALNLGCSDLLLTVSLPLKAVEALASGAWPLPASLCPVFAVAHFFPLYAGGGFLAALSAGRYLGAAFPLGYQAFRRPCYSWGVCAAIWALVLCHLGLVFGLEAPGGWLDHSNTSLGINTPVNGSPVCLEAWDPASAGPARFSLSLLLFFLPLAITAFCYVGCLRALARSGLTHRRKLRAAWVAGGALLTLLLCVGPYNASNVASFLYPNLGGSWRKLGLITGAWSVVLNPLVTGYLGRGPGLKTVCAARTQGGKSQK

Compound	pEC50 [1]	pEC50 [2]	logD [3]	also measured
Cc1cccc(C)c1-c1cccc(COc2ccc(CCC(=O)O)nn2)c1	6.38	6.51		
COC(Cc1ccc(OCc2cccc(-c3c(C)cccc3C)c2)nc1)C(=O)O (configuration not stated)	6.92	< 5.00		
N[C@@H](CC(=O)N1CCn2c(nnc2C(F)(F)F)C1)Cc1cc(F)c(F)cc1F				Activity (Rattus norvegicus [4]): Active
Cc1cccc(C)c1-c1cccc(COc2ccc(CCC(=O)O)cn2)c1	8.46	7.42	3	Cmax [5]: 3500 ng/mL; bioavailability [6]: 24%; AUC [7]: 2000 ng·h/mL; clearance [8]: 20 mL/min/kg; half-life [9]: 14.4 min; Vd [10]: 0.22 L/kg
Cc1cccc(C)c1-c1cccc(COc2ncc(CCC(=O)O)s2)c1	7.19	6.27		
O=C(O)CCc1ccc(NCc2cccc(Oc3ccccc3)c2)cc1 [GW9508]	7.89	7.00		
CCOC(CC(=O)O)c1ccc(OCc2cccc(-c3c(C)cccc3C)c2)nc1 (configuration not stated)	7.85	6.89	2.8	inhibition (Homo sapiens): 66%
Cc1cccc(C)c1-c1cccc(COc2ccc(CCC(=O)O)cc2)c1	8.17	7.74	> 3.3	inhibition (Homo sapiens): 58%; bioavailability [26]: 0.9%
Cc1cccc(C)c1-c1cccc(COc2ccc(CCC(=O)O)s2)c1	7.28	6.08	> 2.4	
Cc1cccc(C)c1-c1cccc(COc2ccc(CC(C)C(=O)O)cn2)c1 (configuration not stated)	7.19	5.68		

Continued, in another order:

pEC50 [1]	pEC50 [2]	logD [3]	Compound	also measured
5.60	5.04		Cc1cc(CCC(=O)O)cnc1OCc1cccc(-c2c(C)cccc2C)c1	
7.15	6.68	2.4	Cc1cccc(C)c1-c1cccc(COc2ccc(CCC(=O)O)nc2)c1	
8.00	6.49	3.3	Cc1cccc(C)c1-c1cccc(COc2ccc(C(C)CC(=O)O)cn2)c1 (configuration not stated)	inhibition (Homo sapiens): 39%
7.46	7.11		CCOC(CC(=O)O)c1ccc(OCc2cccc(C)c2)cc1 (configuration not stated)	
6.89	5.85	2	Cc1cccc(C)c1-c1cccc(COc2ncc(CCC(=O)O)cn2)c1	
8.03	6.89		Cc1cc(OCc2cccc(-c3c(C)cccc3C)c2)ncc1CCC(=O)O	
6.64	6.12	0.7	CCOC(CC(=O)O)c1ccc(OCc2ccccc2)nc1 (configuration not stated)	inhibition (Homo sapiens): 1%
8.42	7.80	2.5	Cc1cccc(C)c1-c1cccc(COc2cnc(CCC(=O)O)cn2)c1	
6.43	6.54		CCOC(CC(=O)O)c1ccc(OCc2ccc(C)cc2)cc1 (configuration not stated)	
7.09	5.96		Cc1cccc(C)c1-c1cccc(COc2ccc(CCC(=O)O)c(C)n2)c1	
7.70	7.10	1.2	CCOC(CC(=O)O)c1ccc(OCc2ccccc2C)cc1 (configuration not stated)	Activity (Rattus norvegicus [11]): Active; fold change (FC) (Rattus norvegicus [12]): 3; Activity (MIN6): Dose-dependent effect; Activity (Rattus norvegicus [13]): Dose-dependent effect; clearance [14]: 6.17 mL/min/kg; Cmax [15]: 14000 ng/mL; Vd [16]: 0.16 L/kg; Cmax [17]: 3300 ng/mL; bioavailability [18]: 64%; AUC at 0.5 h [19]: 78000 ng·h/mL; AUC at 0.5 h [20]: 19000 ng·h/mL; half-life [21]: 22.2 min; AUC at 0.5 h [22]: 4800 ng·h/mL; Cmax [23]: 4100 ng/mL; inhibition (Homo sapiens): 6%; AUC [24]: 5300 ng·h/mL; Cmax [25]: 51000 ng/mL
7.74	7.02		Cc1cccc(C)c1-c1cccc(COc2ccc(C(F)CC(=O)O)cn2)c1 (configuration not stated)	inhibition (Homo sapiens): 91%
8.07	6.60		Cc1cccc(C)c1-c1cccc(COc2ccc(CC(F)C(=O)O)cn2)c1 (configuration not stated)	inhibition (Homo sapiens): 58%
7.31	6.72		Cc1cccc(C)c1-c1cccc(COc2cc3c(cn2)C(CC(=O)O)OC3)c1 (configuration not stated)	
